PfHsp90 set2 = growth inhibition of PfHsp90-expressing yeast, primary screen, antimalarial PfHsp90 inhibitor project, S. cerevisiae, BacTiter-Glo luminescence, single point, set 2; BacTiter-Glo ATP, 48 h; yeast lacking PDR1 and PDR3 efflux regulators; inhibition, % at 9.4 µM; actives 0.32% (n = 310,000); AID 504621, 2011;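 active means every replicate shows inhibition above about 80%, whatever the replicate mean, limit read from the data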;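 further: 0% = DMSO neutral controls and 100% = 20 µM radicicol positive controls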
rRNA inh HTS = reduced GFP signal of wild-type E. coli, primary screen, bacterial rRNA inhibitor project, GFP/RFP fluorescence, OD600, single point; GFP signal change (wild-type ribosome), % (concentration not given with the values); actives 1.6% (n = 350,000); E. coli WT GFP vs humanized-ribosome RFP mutants, 24 h; hits give low values; DMSO median 0, no signal -100;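 active means significant combined selectivity score with lowered wild-type GFP, culture density cut under 30%, mutant RFP and density less affected; inactive means any of these conditions unmet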
S100A4 inh HTS = inhibitors of S100A4-myosin IIA peptide binding, primary screen, biochemical, fluorescence polarization, TAMRA-MyoIIA peptide | Protein S100-A4 (Homo sapiens), P26447 | inhibition, % at 10.7 µM | actives 0.14% (n = 360,000);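 active means mean inhibition of at least 70% across replicates, with every replicate also reaching that level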
Target sequence (P26447 whole entry, looked up): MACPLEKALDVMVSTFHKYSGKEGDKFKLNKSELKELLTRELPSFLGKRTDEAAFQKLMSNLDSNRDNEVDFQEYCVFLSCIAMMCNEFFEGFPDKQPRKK
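System – human S100A4 monomer protein, biochemical binding assay · Buffer or medium – Calcium-containing HEPES buffer, pH 7.2 · Timing – 5 min between mix addition and reading · Also added – TAMRA-labelled myosin IIA heavy-chain peptide probe, 5 nM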
DENV2 CPE rescue = inhibitors of DENV2 cytopathic effect, primary screen, cell-based, plate reader, single concentration. CPE inhibition, % at 9.99 µM. AID 651640, 2012. DENV2-infected cells, cytopathic effect rescue. actives 1.7% (n = 350,000); in the data active means CPE inhibition above about 20%, passing the limit was not always enough; tested in BHK-21 cells;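 further: 0% = median of neutral control wells and 100% = median of positive control wells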
Cneo AK release = Cryptococcus neoformans cell lysis inducers, primary screen, AK release luminescence, single concentration; C. neoformans lysis, adenylate kinase release luminescence, 4 h; normalised: neutral wells 0, clomiphene wells 100; lysis activity, % at 15 µM; actives 0.2% (n = 360,000);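 active means mean lysis activity across replicates of at least 80%, whatever share of replicates individually reach that level; inactive means mean lysis activity below 80%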
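Assay system: log-phase C. neoformans yeast / Quantity: yeast cell density of 5 × 10^6 cells/mL / Medium: fresh YPD growth medium / Compound: single dose / Timing: static 4 h at 37 °C with compound, 1 h detection / Measured by: adenylate kinase release luminescence / Read-out: lysis from increased AK signal / Benchmarks: Clomiphene as positive lysis control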
MLL AF4-AF9 inh = inhibitors of AF4 peptide binding to AF9, primary screen, biochemical, AlphaScreen, biotin-AF4 peptide, FLAG-AF9, single point; Protein AF-9 (Homo sapiens), P42568; inhibition, % at 10 µM; actives 0.47% (n = 350,000);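 active means every replicate reaching a set inhibition limit, whatever the replicate mean, cut at about 25% in these data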;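 further: 0% = plate neutral control median and 100% = total signal loss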
* hit, by the source's call; ? = inconclusive; . = not tested or not shown; ! = not confirmed by another sample. Most compounds without a hit are left out; they make up all but 3.2% or so of the library.

SMILES	PfHsp90 set2	rRNA inh HTS	S100A4 inh HTS	DENV2 CPE rescue	Cneo AK release	MLL AF4-AF9 inh
Cc1noc(C)c1NC(=O)Nc1ccc2c(c1)C(=O)N([C@H](C)CO)C[C@@H](C)[C@H](CN(C)S(=O)(=O)c1ccc(F)cc1)O2	.	2.5	15.5	86.4*	23.9	-1.2
Cc1ccc(C[n+]2cc(-c3ccc(Cl)cc3)n3c2CCC3)cc1	12.3	-46.8*	-3.1	7.6	10.6	2.4
N#C[C@@H]1[C@H](c2ccc(C#Cc3ccc(F)cc3)cc2)[C@@H](CO)N1C(=O)C1CCCC1	.	0.4	-0.9	51.1*	0.9	-1.2
CNC(=O)C[C@H]1CC[C@@H]2[C@@H](COc3ccc(NC(=O)c4cnccn4)cc3C(=O)N2C)O1	.	-2.6	.	-8.6	-8.3	.
O=C(Nn1c(COc2ccccc2)nc2ccccc2c1=O)C(Cl)(Cl)Cl	-2.1	-15.3*	0.2	3.3	8.0	-3.4
Cc1noc(C)c1NC(=O)Nc1ccc2c(c1)C(=O)N([C@@H](C)CO)C[C@H](C)[C@H](CN(C)C(=O)NC1CCCCC1)OCCCC[C@@H](C)O2	.	-0.1	-4.5	28.8*	-3.0	0.0
c1ccc(C(Cc2nc(-c3cccnc3)no2)c2ccccc2)cc1	-12.2	.	.	.	.	.
CCCC(=O)N(Cc1cc(=O)[nH]c2ccccc12)c1cccc(C)c1	-1.2	-4.6	3.6	29.2*	-0.2	0.2
C[C@@H]1CCCCO[C@@H](CN(C)CC2CCCCC2)[C@@H](C)CN([C@H](C)CO)C(=O)c2cc(NS(=O)(=O)c3cn(C)cn3)ccc2O1	.	0.0	132.6*	-3.1	-1.1	-7.3
Cc1noc(C)c1NC(=O)N(C)C[C@@H]1Oc2ccc(NS(=O)(=O)c3cccs3)cc2CC(=O)N([C@H](C)CO)C[C@H]1C	.	-2.2	.	-9.3	0.4	.
CN(CC(=O)Nc1cccc(Cl)c1)S(=O)(=O)c1ccc2[nH]c(=O)oc2c1	0.4	-25.0*	4.8	-2.6	4.5	-6.0
C[C@@H]1CN([C@H](C)CO)C(=O)c2cc(NC(=O)Nc3ccc4c(c3)OCO4)ccc2O[C@@H]1CN(C)C	.	0.1	5.2	0.8	-0.1	1.7
CCCNC(=O)N1[C@H](CO)[C@@H](c2ccc(-c3cccc(OC)c3)cc2)[C@@H]1C#N	.	-15.5	-0.5	.	45.4	-6.2
COc1ccc(CCN2C(=O)CSCC2(C)C(=O)Nc2ccc3c(c2)OCCO3)cc1OC (stereo not drawn)	.	-12.2	-0.9	20.6*	.	.
CCC(=O)Nc1ccc(NC(=O)c2oc3ccccc3c2C)cc1	-5.5	3.7	-16.3	40.0*	-4.1	1.0
Cc1cccc[n+]1CC(=O)Nc1ccc([N+](=O)[O-])cc1Cl	8.1	.	.	.	-0.7	.
COc1ccc2c3c(n(C)c2c1)[C@@H](CO)N(C(=O)C1CC1)CC31CCN(Cc2cccc(F)c2)CC1	.	-2.5	10.2	-24.9	.	?
C[C@H]1CN([C@@H](C)CO)C(=O)c2cc(-c3cncnc3)cnc2O[C@@H]1CN(C)C(=O)CN1CCOCC1	.	-0.2	.	.	7.6	.
C[C@H]1CCCCO[C@@H](CN(C)C(=O)c2ccccc2)[C@@H](C)CN([C@@H](C)CO)C(=O)c2cc(NC(=O)c3ccncc3)ccc2O1	.	-2.9	5.7	-3.0	85.7*	-5.4
O=c1c2ccccc2c(C=NCCCN2CCOCC2)c(O)n1Cc1ccccc1	5.9	.	.	.	-0.1	.
CSc1nc(C(=O)N2CCCC(C(=O)c3ccc(Cl)cc3)C2)cs1 (stereo not drawn)	2.0	-31.5*	-1.5	-0.2	.	-4.4
COc1ccc(C#Cc2ccc([C@H]3[C@H]4CN(Cc5ccccc5F)CCCCN4[C@H]3CO)cc2)cc1	.	-33.7	-21.3	-32.7	1.9	7.1
COc1ccc(CN(C)C[C@@H]2Oc3ccc(NS(=O)(=O)c4cn(C)cn4)cc3C(=O)N([C@H](C)CO)C[C@@H]2C)cc1	.	1.1	4.8	-4.8	-0.8	-3.0
O=C(NC[C@H]1N[C@H](CO)[C@@H]1c1ccc(C2=CCCCC2)cc1)c1ccc(F)cc1	.	-60.8	-27.7	44.1*	13.4	12.6
C[C@H]1CN([C@@H](C)CO)C(=O)CCCn2nncc2CO[C@H]1CN(C)C(=O)Nc1ccc(N2CCN(C)CC2)cc1	.	-0.3	-0.9	2.0	-1.6	5.7

Source: PubChem
